Bioassay records: PubChem BioAssay, Sanford-Burnham Center for Chemical Genomics
hiPSC survival = enhancers of single-cell hiPSC survival, primary screen, ATPlite luminescence; survival enhancement, % at 20 µM; AID 602274, 2012; 360,000 compounds, 0.044% hits; 100% = ROCK inhibitor wells, 0% = DMSO; in the data active = survival enhancement above about 18%;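 note: cells exposed to compounds for 16 hours before the ATP read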
APJ antag = antagonists of human apelin receptor APJ, primary screen, CHO-K1 cells, beta-arrestin complementation, luminescence; P35414; inhibition, % at 20 µM; 330,000 compounds, 0.32% hits; AID 2521, 2010;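 active = inhibition above about 40% at 20 µM, limit read from the data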;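 note: cells challenged with 10 nM apelin-13 agonist together with compound; plate controls were apelin-13 plus DMSO wells for no effect and DMSO wells lacking apelin-13 for full effect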
CXCR6 inh = CXCR6 receptor inhibitors, primary screen, cell-based, beta-arrestin, luminescence, CHO-K1 PathHunter, 1536-well | 360,000 compounds, 0.36% hits | AID 602244, 2012 | inhibition, % at 20 µM | C-X-C chemokine receptor type 6 (Homo sapiens), O00574; in the data active = inhibition above about 34%, passing the limit was not always enough;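 note: antagonist mode with CXCL16 agonist at 10 nM final; 0% = 10 nM CXCL16 with DMSO and 100% = unstimulated wells without agonist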
APJ agonist = agonists of human apelin receptor APJ, primary screen, CHO-K1 cells, PathHunter beta-arrestin, luminescence; 0% DMSO wells, 100% apelin; activation, % at 20 µM; 330,000 compounds, 0.11% hits;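 active = activation more than six SD over the plate average, tested at 20 µM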;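 note: 0% = DMSO alone and 100% = apelin-13 at 10 nM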
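Incubation: overnight seeding, 90 min compound at 25 °C, 1 h detection; test system: PathHunter CHO-K1 APJ (AGTRL-1) beta-arrestin reporter cells; amount: 1000 cells/well; doses: one dose, 20 µM compound, 1% DMSO; measured by: beta-gal luminescence; measure: agonist-driven arrestin binding to APJ; benchmarks: negative DMSO alone, positive Apelin-13 at 10 nM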
EBI2 antag = EBI2 receptor antagonists, beta-arrestin recruitment, primary screen, cell-based, luminescence, 7a,25-OHC stimulation, uHTS. 360,000 compounds, 0.81% hits. AID 651636, 2012. inhibition, % at 5 µM. 7a,25-OHC stimulated. G-protein coupled receptor 183 (Homo sapiens), P32249; in the data active = inhibition above about 38%;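 note: enzyme fragment complementation signal reports receptor beta-arrestin coupling in cells; 0% = agonist plus DMSO wells and 100% = wells without agonist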
Target sequence (P32249 whole entry, looked up, the tested form may be a part): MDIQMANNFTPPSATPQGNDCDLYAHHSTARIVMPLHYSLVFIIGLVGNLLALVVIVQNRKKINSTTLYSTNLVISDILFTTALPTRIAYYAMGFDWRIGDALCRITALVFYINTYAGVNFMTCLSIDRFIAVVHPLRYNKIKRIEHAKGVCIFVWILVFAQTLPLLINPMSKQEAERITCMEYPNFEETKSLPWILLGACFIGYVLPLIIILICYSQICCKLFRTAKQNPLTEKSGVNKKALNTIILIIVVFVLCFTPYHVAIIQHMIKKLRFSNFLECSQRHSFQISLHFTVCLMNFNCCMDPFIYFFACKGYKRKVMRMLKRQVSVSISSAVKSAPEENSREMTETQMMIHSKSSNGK
CCR6 antagonist = CCR6 receptor antagonists, primary screen, cell-based, CHO-K1, luminescence, beta-arrestin, uHTS. 340,000 compounds, 0.49% hits. AID 493098, 2011. CHO-K1 CCR6 PathHunter beta-arrestin, CCL20-stimulated. C-C chemokine receptor type 6 (Homo sapiens), P51684. inhibition, % at 20 µM;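 active = compounds whose inhibition of the agonist-driven luminescence signal at 20 µM reaches about 50%, limit read from the data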;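 note: cells stimulated with CCL20 at 14 nM final; plate controls were DMSO with CCL20 for no effect and DMSO without agonist for full effect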
Active calls of the source: *. Only some compounds are listed: those with a hit (about 1.5% of all), similar ones and a draw of the others.

What do the screens show for `O=C(COC(=O)CCOc1ccccc1)NCCc1ccccc1`?
hiPSC survival: 0; APJ antag: 21; CXCR6 inh: -1; APJ agonist: 1; EBI2 antag: 0; CCR6 antagonist: 15

Results for COc1cc(NC(=O)COC(=O)c2ccccc2SCC(=O)N2CCCC2)cc(OC)c1 ?
hiPSC survival: 0; APJ antag: 10; CXCR6 inh: -2; APJ agonist: -4; EBI2 antag: 10; CCR6 antagonist: 5

What do the screens show for `COc1cccc(N(CC(=O)NCCSc2ccccc2)S(C)(=O)=O)c1`?
hiPSC survival: -1; APJ antag: 13; CXCR6 inh: 2; APJ agonist: -1; EBI2 antag: 29; CCR6 antagonist: -4

How did ON1C2CCCCC2N(O)C1c1c(F)c(F)c(F)c(F)c1F (stereo not drawn) do in these assays?
hiPSC survival: 7; APJ antag: 30; CXCR6 inh: 18; APJ agonist: -12; EBI2 antag: -1; CCR6 antagonist: 53*

Results for Oc1ccc(Cl)cc1CNc1ccc(Br)cn1 ?
hiPSC survival: 0; APJ antag: -9; CXCR6 inh: -7; APJ agonist: -1; EBI2 antag: 41*; CCR6 antagonist: 14

How did Cc1cc(C)cc(OCCCCn2cncn2)c1 do in these assays?
hiPSC survival: 0; APJ antag: 20; CXCR6 inh: 3; APJ agonist: -2; EBI2 antag: -8; CCR6 antagonist: 2

Results for CC(C)(C)c1cc(C(c2cccnc2)N2CCN(CCO)CC2)cc(C(C)(C)C)c1O (stereo not drawn) ?
hiPSC survival: -2; APJ antag: 23; CXCR6 inh: 27; APJ agonist: 4; EBI2 antag: 3; CCR6 antagonist: 62*

How did CCN1C[C@@H]2[C@@H]3C(=O)N(Cc4ccccc4)C(=O)[C@@H]3[C@](CC)(C1=O)N2C(=O)c1ccccc1 do in these assays?
hiPSC survival: -1; CXCR6 inh: -2; EBI2 antag: -5; CCR6 antagonist: 4

What do the screens show for `Cn1c(C(=O)N2CCN(c3ccc(Cl)cc3)CC2)cc2c(=O)[nH]c3ccccc3c21`?
hiPSC survival: 4; APJ antag: -22; CXCR6 inh: -2; APJ agonist: 23; EBI2 antag: 83*; CCR6 antagonist: -10

What do the screens show for `CCC(C)(C)C(=O)Nc1cc([N+](=O)[O-])ccc1Cl`?
hiPSC survival: 2; APJ antag: -30; CXCR6 inh: -3; APJ agonist: -2; EBI2 antag: -11; CCR6 antagonist: -16

How did Cc1[nH]n(-c2ccccc2)c(=O)c1C(C[N+](=O)[O-])c1ccc(Br)cc1 (stereo not drawn) do in these assays?
hiPSC survival: -2; APJ antag: 14; CXCR6 inh: 45*; APJ agonist: 2; EBI2 antag: 1; CCR6 antagonist: 36

How did O=c1c(Br)ccc(Br)cc1Br do in these assays?
hiPSC survival: 5; CXCR6 inh: 95*; EBI2 antag: 8; CCR6 antagonist: 111*

How did C=C1C(=O)C=C2CN(C(=O)c3ccccc3)[C@@](Cc3ccc(F)cc3)(C(=O)OC)[C@@H]12 do in these assays?
hiPSC survival: 1; APJ antag: 37; CXCR6 inh: 88*; APJ agonist: -10; EBI2 antag: 76*; CCR6 antagonist: 100*

What do the screens show for `Cc1ccc(OCc2nc3c4c(ncn3n2)-c2ccccc2CC42CCCC2)cc1`?
hiPSC survival: 7; APJ antag: 18; CXCR6 inh: 6; APJ agonist: -3; EBI2 antag: 25; CCR6 antagonist: 14

How did Oc1ccc(/C=N/Nc2cc(N3CCCC3)nc(N3CCCC3)n2)cc1 do in these assays?
hiPSC survival: 0; APJ antag: 1; CXCR6 inh: -2; APJ agonist: -4; EBI2 antag: 55*; CCR6 antagonist: 5

What do the screens show for `Cc1c(C(=O)NCc2ccccc2C(F)(F)F)sc(=O)n1Cc1ccc2ccccc2c1`?
hiPSC survival: 20*; CXCR6 inh: 8; EBI2 antag: 5

Results for O=C(NCCc1ccc2c(c1)OCCO2)c1cc(S(=O)(=O)N2CCCC2)ccc1Br ?
hiPSC survival: 0; CXCR6 inh: 4; EBI2 antag: -15; CCR6 antagonist: 12

What do the screens show for `CCn1c(SC(=O)NC2CCCCC2)nnc1-c1cccs1`?
hiPSC survival: 0; APJ antag: -12; CXCR6 inh: 15; APJ agonist: -2; EBI2 antag: 6; CCR6 antagonist: 51*

How did CC(C)(C)c1ccc(/C=C/C(=O)N2CCCCC2)cc1 do in these assays?
hiPSC survival: 0; CXCR6 inh: 0; EBI2 antag: 1; CCR6 antagonist: 10

Results for CC(=NNc1nc2ccccc2o1)c1ncccn1 ?
hiPSC survival: 10; CXCR6 inh: -7; EBI2 antag: 55*; CCR6 antagonist: 1

How did CCCn1c(=O)c(C(=O)Nc2cccc(C)n2)c(O)c2ccccc21 do in these assays?
hiPSC survival: 0; APJ antag: -11; CXCR6 inh: 3; APJ agonist: 0; EBI2 antag: -4; CCR6 antagonist: -6

What do the screens show for `CCC(Sc1ccc2nnc(-c3cccnc3)n2n1)C(=O)O` (stereo not drawn)?
hiPSC survival: 23*; APJ antag: 5; CXCR6 inh: 8; APJ agonist: 2; EBI2 antag: -2; CCR6 antagonist: 1

How did S=C(Nc1ccccc1)Nc1cc(Cl)ccc1Oc1ccccc1 do in these assays?
hiPSC survival: -1; APJ antag: 13; CXCR6 inh: 5; APJ agonist: -3; EBI2 antag: -2; CCR6 antagonist: 93*

What do the screens show for `COc1ccc(OC)c(C2C3CN(C(C)C)CC=C3C(C#N)=C(N)C2(C#N)C#N)c1` (stereo not drawn)?
hiPSC survival: -1; APJ antag: 12; CXCR6 inh: 1; APJ agonist: -5; EBI2 antag: 19; CCR6 antagonist: 3

How did O=C(C1CCN(S(=O)(=O)c2ccc(Cl)cc2)CC1)N1CCN(c2ccccn2)CC1 do in these assays?
hiPSC survival: 0; APJ antag: -9; CXCR6 inh: 0; APJ agonist: -3; EBI2 antag: 7; CCR6 antagonist: -5

Results for Cc1ccnc(NC(=S)N2CCN(c3cccc(C(F)(F)F)c3)CC2)c1 ?
hiPSC survival: 0; APJ antag: 28; CXCR6 inh: 39; APJ agonist: -5; EBI2 antag: -7; CCR6 antagonist: 51*

Results for CC1=C/C(=C(\c2cc(C)c(O)c(Br)c2)c2ccccc2S(=O)(=O)O)C=C(Br)C1=O ?
hiPSC survival: -1; APJ antag: 19; CXCR6 inh: 31; APJ agonist: -5; EBI2 antag: 4; CCR6 antagonist: 59*
